Reference: ChEMBL document CHEMBL3414514, “Synthesis and pharmacological evaluation of novel bisindole derivatives bearing oximes moiety: identification of novel proapoptotic agents” (Eur J Med Chem, 2015)
Active and inactive are the calls of the source. No cut-off for these calls is given here.

Key:
[1] = Cell cycle arrest in human T24 cells assessed as reduction in CDK2 level after 24 hrs by Western blotting analysis; format: functional, cell-based; conditions: T-24
Method in brief: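 T24 cells treated at […] for 24 h and lysed in ice-cold RIPA buffer with protease inhibitors and NaF. Protein measured by Bradford; 30 micrograms per lane run on 12% SDS-PAGE and transferred to PVDF. Blocked 2 h at room temperature, primary antibody overnight at 4 C, HRP secondary (1:2000) 1 h, chemiluminescence detection.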

T-24 [2] = assay: Induction of apoptosis in human T24 cells assessed as necrotic cells at 10 uM after 24 hrs by annexin-V-FITC/propidium iodide staining-based flow cytometry (reference value: 1.66%); format: functional
[3] = Cell cycle arrest in human T24 cells assessed as accumulation at S phase at 20 uM after 48 hrs by Rnase A/propidium iodide staining-based flow cytometry (reference value: 62%); format: functional; conditions: T-24
Method in brief: (§1)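 T24 cells exposed to […] for 48 h, washed with ice-cold PBS, then fixed and permeabilized overnight in ice-cold 70% ethanol. RNase A (100 mg/mL) treatment at 37 C for 30 min, then PI staining (1 mg/mL) in the dark at 4 C for 30 min. Flow cytometry gave the percentage of cells in G1, S and G2 phase.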

[4] = Induction of apoptosis in human T24 cells assessed as Bax upregulation after 24 hrs by qRT-PCR analysis; format: functional, cell-based; conditions: T-24
Method in brief: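 T24 cells treated at […] for 24 h before RNA extraction. SYBR Green qRT-PCR with 500 nM primers: 2 min at 50 C, 10 min at 95 C, then 40 cycles of 15 s at 95 C and 1 min at 60 C. Expression by the ΔCt method against actin, normalized to untreated cells; run in triplicate.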

T-24 [5] = assay: Induction of apoptosis in human T24 cells assessed as viable cells at 20 uM after 24 hrs by annexin-V-FITC/propidium iodide staining-based flow cytometry (reference value: 93.5%); format: functional; conditions: T-24, 24 h, read-out: Activity
T-24 [6] = assay: Induction of apoptosis in human T24 cells assessed as increase in caspase-3 protein expression at 20 uM after 6 to 24 hrs by Western blotting analysis; format: functional, cell-based
T-24 [7] = assay: Induction of apoptosis in human T24 cells assessed as fragmented nuclei after 24 hrs by Hoechst 33258 staining-based fluorescence microscopic analysis relative to control; format: functional, cell-based
Method in brief: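 T24 cells on cover slips treated at […] for 24 h; untreated cells as control. Fixed in 4% paraformaldehyde for 10 min, PBS washes, Hoechst 33258 for 5 min. Nuclei imaged by fluorescence microscopy, excitation 350 nm, emission 460 nm.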

[8] = Cell cycle arrest in human T24 cells assessed as accumulation at S phase at 5 uM after 48 hrs by Rnase A/propidium iodide staining-based flow cytometry (reference value: 62%); format: functional; conditions: T-24; method in brief: as §1
T-24 [9] = assay: Induction of apoptosis in human T24 cells assessed as viable cells at 10 uM after 24 hrs by annexin-V-FITC/propidium iodide staining-based flow cytometry (reference value: 93.5%); format: functional; conditions: T-24, 24 h, read-out: Activity
A549 = assay: Cytotoxicity against human A549 cells after 2 days by MTT assay; format: functional, cell-based; conditions: A549, 48 h
Method in brief: (§2)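 Cells grown in medium with 10% heat-inactivated FBS at 37 C under 5% CO2. Compounds dissolved in medium with 1% DMSO; controls received 1% DMSO. After 2 days, MTT (10 mg/mL) added for 4 h, formazan dissolved in DMSO and absorbance read at 570/630 nm. Survival taken relative to negative control; IC50 by Bliss method (n = 5), at least three independent experiments.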

MGC-803 = assay: Cytotoxicity against human MGC803 cells after 2 days by MTT assay; format: functional, cell-based; conditions: MGC-803, 48 h; method in brief: as §2

## COc1ccc2c(c1)/C(=N\O)C(c1c[nH]c3ccc(OC)cc13)=N2
[1]
  Activity: Dose-dependent effect
T-24 [2]
  Activity: 1.22%
[3]
  Activity: 28.4%
[4]
  Activity: Dose-dependent effect
T-24 [5]
  viability at 20 µM: 58.1%
T-24 [6]
  Activity: Active
T-24 [7]
  Activity: Dose-dependent effect
[8]
  Activity: 51.9%
T-24 [9]
  viability at 10 µM: 79.9%
A549
  IC50: 6.09 µM
MGC-803
  IC50: 7.66 µM
